{"data": "Published values from different studies", "target": "Serine/threonine-protein kinase MARK1 (MARK1, Homo sapiens, UniProt Q9P0L2)", "note": "Protocols differ between the studies behind these lines."}
{"SMILES": "C[C@@]1(Cc2ccc(C#N)cc2)C(=O)N(c2cc(Cl)cc(Cl)c2)c2ncc(C(=O)NC3(c4nc(C5CCC5)no4)CC3)n21", "read-out": "cell-free assay", "technique": "competition with immobilised ligand", "tested at": "1 µM", "endpoint": "remaining binding", "result": "100%"}
{"SMILES": "c1cc(CN2CCOCC2)cc(Nc2nccc(NCCc3cnc[nH]3)n2)c1", "read-out": "enzyme activity", "mode": "inhibitor", "technique": "radiometric", "tested at": "1 µM", "endpoint": "remaining activity", "result": "75%"}
{"SMILES": "FC(F)c1nc2ccccc2n1-c1nc(N2CCOCC2)nc(N2CCOCC2)n1", "read-out": "enzyme activity", "mode": "inhibitor", "tested at": "10 µM", "endpoint": "remaining activity", "result": "106%"}
{"SMILES": "CCCCN(CCCC)C(=O)CN1C[C@H](c2cc(OC)c3c(c2)OCO3)[C@@H](C(=O)O)[C@@H]1CC(C)(C)CCC", "read-out": "cell-free assay", "technique": "competition with immobilised ligand", "tested at": "1 µM", "endpoint": "remaining binding", "result": "96.5%"}
{"SMILES": "CSc1nc(C)c(-c2ccnc(Nc3ccc(N4CCOCC4)cc3)c2)[nH]1", "read-out": "enzyme activity", "mode": "inhibitor", "tested at": "10 µM", "endpoint": "inhibition", "result": "20.1%"}
{"SMILES": "CS(=O)(=O)N1CCCC(NC(=O)[C@H](CCC2CCCCC2)NC(=O)c2ccc(CNc3ncnc4c3nnn4-c3ccccc3)cc2)C1 (some centres unmarked)", "read-out": "cell-free assay", "technique": "competition with immobilised ligand", "tested at": "0.1 µM", "endpoint": "remaining binding", "result": "74%"}
{"SMILES": "Cc1nn(CC(F)(F)F)cc1Nc1ncc(Br)c(NCCc2cnc[nH]2)n1", "read-out": "enzyme activity", "mode": "inhibitor", "technique": "radiometric", "tested at": "1 µM", "endpoint": "remaining activity", "result": "49%"}
{"SMILES": "COc1cc(/C=C/C(=O)CC(=O)/C=C/c2ccc(O)c(OC)c2)ccc1O", "read-out": "enzyme activity", "mode": "inhibitor", "tested at": "1 µM", "endpoint": "activity vs control", "result": "79%"}
{"SMILES": "O=C(NCCCNc1ccnc(Nc2cccc(NC(=O)N3CCCC3)c2)n1)C1CCC1", "read-out": "enzyme activity", "mode": "inhibitor", "technique": "radiometric", "tested at": "1 µM", "endpoint": "remaining activity", "result": "72%"}
{"SMILES": "COc1cc2c(N3CCN(C(=O)Nc4ccc(OC(C)C)cc4)CC3)ncnc2cc1OCCCN1CCCCC1", "read-out": "cell-free assay", "tested at": "0.5 µM", "endpoint": "remaining signal", "result": "89.9%"}
{"SMILES": "COc1cc(Nc2cnc(C#N)c(O[C@H](C)CN(C)C)n2)ncc1-c1cnn(C)c1", "read-out": "enzyme activity", "mode": "inhibitor", "technique": "radiometric", "tested at": "1 µM", "endpoint": "remaining activity", "result": "95%"}
{"SMILES": "CC/C(=N\\NC(=O)NCc1cccc(O)c1)c1ccc(O)c(C)c1O", "read-out": "enzyme activity", "mode": "inhibitor", "tested at": "0.1 µM", "endpoint": "inhibition", "result": "-2.5%"}
{"SMILES": "O=C(NCc1ncc(C(F)(F)F)cc1Cl)c1ccc2c(c1)C1(CCS(=O)(=O)CC1)[C@H](C1CC1)N2S(=O)(=O)c1ccc(F)cc1", "read-out": "cell-free assay", "technique": "competition with immobilised ligand", "tested at": "1 µM", "endpoint": "remaining binding", "result": "100%"}
{"SMILES": "CNC(=O)c1cc(Oc2ccc(NC(=O)Nc3ccc(Cl)c(C(F)(F)F)c3)cc2)ccn1", "read-out": "enzyme activity", "mode": "inhibitor", "tested at": "0.3 µM", "endpoint": "inhibition", "result": "9%"}
{"SMILES": "Cc1nn(CC(F)(F)F)cc1Nc1ncc(Br)c(NCc2ccc(S(N)(=O)=O)cc2)n1", "read-out": "enzyme activity", "mode": "inhibitor", "technique": "radiometric", "tested at": "1 µM", "endpoint": "remaining activity", "result": "90%"}
{"SMILES": "O=S(=O)(NC1CCC(c2cc(F)ccc2F)(S(=O)(=O)c2ccc(Cl)cc2)CC1)C(F)(F)F (centres unmarked)", "read-out": "cell-free assay", "technique": "competition with immobilised ligand", "tested at": "1 µM", "endpoint": "remaining binding", "result": "100%"}
{"SMILES": "Cc1nn(CC(F)(F)F)cc1Nc1ncc(Br)c(NCCCNC(=O)C2CCC2)n1", "read-out": "enzyme activity", "mode": "inhibitor", "technique": "radiometric", "tested at": "1 µM", "endpoint": "remaining activity", "result": "8%"}
{"SMILES": "COc1cc2ncnc(Nc3ccc(F)c(Cl)c3)c2cc1OCCCN1CCOCC1", "read-out": "cell-free assay", "tested at": "0.5 µM", "endpoint": "remaining signal", "result": "116%"}
{"SMILES": "COc1cc2ncnc(Nc3ccc(Oc4ccccc4)cc3C)c2cc1OC", "read-out": "enzyme activity", "mode": "inhibitor", "tested at": "1 µM", "endpoint": "inhibition", "result": "8%"}
{"SMILES": "C#Cc1cccc(Nc2ncnc3cc(OCCOC)c(OCCOC)cc23)c1", "read-out": "cell-free assay", "tested at": "0.5 µM", "endpoint": "remaining signal", "result": "130%"}
{"SMILES": "CN(C)c1nccc(-c2cnn3ncccc23)n1", "read-out": "binding", "tested at": "1 µM", "endpoint": "remaining binding", "result": "96%"}
{"SMILES": "Nc1ncnc2occ(-c3ccc(NC(=O)Nc4cc(C(F)(F)F)ccc4F)cc3)c12", "read-out": "cell-free assay", "mode": "inhibitor", "tested at": "20 µM", "endpoint": "remaining signal", "result": "34%"}
{"SMILES": "CC1=C(C#N)C(c2ccc3c(c2)c(NC(=O)c2ccccc2C)nn3C)C(C#N)=C(C)N1", "read-out": "cell-free assay", "technique": "competition with immobilised ligand", "tested at": "1 µM", "endpoint": "remaining binding", "result": "100%"}
{"SMILES": "FC(F)(F)Oc1cccc(-c2cnc3ccc(-c4ccncc4)nn23)c1", "read-out": "enzyme activity", "mode": "inhibitor", "technique": "radiometric", "tested at": "5 µM", "endpoint": "activity vs control", "result": "95%"}
{"SMILES": "CS(=O)(=O)CCNCc1ccc(-c2ccc3ncnc(Nc4ccc(OCc5cccc(F)c5)c(Cl)c4)c3c2)o1", "read-out": "cell-free assay", "tested at": "0.5 µM", "endpoint": "remaining signal", "result": "149%"}
{"SMILES": "Cc1nn(CC(F)(F)F)cc1Nc1ncc(C2CC2)c(NCc2ccc(S(N)(=O)=O)cc2)n1", "read-out": "enzyme activity", "mode": "inhibitor", "technique": "radiometric", "tested at": "1 µM", "endpoint": "remaining activity", "result": "108%"}
{"SMILES": "Cc1ccc(Nc2nccc(N(C)c3ccc4c(C)n(C)nc4c3)n2)cc1S(N)(=O)=O", "read-out": "enzyme activity", "mode": "inhibitor", "tested at": "10 µM", "endpoint": "inhibition", "result": "26%"}
{"SMILES": "O=C(NCCCNc1nc(Nc2cccc(CN3CCOCC3)c2)ncc1C1CC1)C1CCC1", "read-out": "enzyme activity", "mode": "inhibitor", "technique": "radiometric", "tested at": "1 µM", "endpoint": "remaining activity", "result": "-5%"}
{"SMILES": "CCC(=O)N[C@H]1CC[C@@H](C(=O)N(C)c2ccc(-c3nc4ccccc4o3)cc2)C1", "read-out": "cell-free assay", "technique": "competition with immobilised ligand", "tested at": "1 µM", "endpoint": "remaining binding", "result": "100%"}
{"SMILES": "Brc1cnc(Nc2cccc(CN3CCOCC3)c2)nc1NCCc1c[nH]cn1", "read-out": "enzyme activity", "mode": "inhibitor", "technique": "radiometric", "tested at": "1 µM", "endpoint": "remaining activity", "result": "-3%"}
{"SMILES": "Cc1cc(C)c(-n2ccn3nc(-c4cccnc4)cc23)cc1NC(=O)c1cc(C#N)cc(S(F)(F)(F)(F)F)c1", "read-out": "cell-free assay", "technique": "competition with immobilised ligand", "tested at": "0.1 µM", "endpoint": "remaining binding", "result": "96.7%"}
{"SMILES": "CCN(CC)CCNC(=O)c1c(C)[nH]c(/C=C2\\C(=O)Nc3ccc(F)cc32)c1C", "read-out": "enzyme activity", "mode": "inhibitor", "tested at": "0.3 µM", "endpoint": "inhibition", "result": "50%"}
